Source: PubChem
DNA FID counter = displaces DNA intercalator in HCV helicase counter-screen. DNA fluorescent intercalator displacement, fluorescence. inhibition, % at 7.9 µM. hit rate 0.17% among 290,000; in the data active means inhibition above about 37%;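 further: 0% = vehicle and 100% = reference compound; higher means more ethidium bromide displaced from hairpin DNA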
Kir21 block = Kir2.1 (mouse) channel inhibition | B-score at 10 µM | P35561 | HEK293-Kir2.1, FluxOR thallium flux fluorescence; stronger effect = lower value | AID 1672 | hit rate 0.85% among 310,000;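 active means fluorescence ratio B-score at or below minus 3 SD of library scores, with starting-brightness B-score within 2 SD, cut at about -4.2 in these data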;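 further: channel flux triggered by added potassium and thallium sulfate stimulus; B-score of peak minus minimum fluorescence over baseline after thallium stimulus; more negative B-score means stronger Kir2.1 block with less thallium influx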
ANO1 activ = activators or potentiators of mouse TMEM16A chloride channel | Q8BHY3 | HEK293 TMEM16A/YFP-H148Q/I152L, iodide quench fluorescence; stronger effect = lower value | B-score at 10 µM | hit rate 0.3% among 340,000;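 active means fluorescence-ratio B-score plate-corrected deviation score at least 3 library SD below zero, with starting fluorescence score within 5 deviations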;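 further: channel opened by trigger with iodide after compound preincubation; score built on the fluorescence ratio of max minus min over baseline; more negative score means more quench and so TMEM16A activation or potentiation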
Target sequence (Q8BHY3 whole entry, looked up): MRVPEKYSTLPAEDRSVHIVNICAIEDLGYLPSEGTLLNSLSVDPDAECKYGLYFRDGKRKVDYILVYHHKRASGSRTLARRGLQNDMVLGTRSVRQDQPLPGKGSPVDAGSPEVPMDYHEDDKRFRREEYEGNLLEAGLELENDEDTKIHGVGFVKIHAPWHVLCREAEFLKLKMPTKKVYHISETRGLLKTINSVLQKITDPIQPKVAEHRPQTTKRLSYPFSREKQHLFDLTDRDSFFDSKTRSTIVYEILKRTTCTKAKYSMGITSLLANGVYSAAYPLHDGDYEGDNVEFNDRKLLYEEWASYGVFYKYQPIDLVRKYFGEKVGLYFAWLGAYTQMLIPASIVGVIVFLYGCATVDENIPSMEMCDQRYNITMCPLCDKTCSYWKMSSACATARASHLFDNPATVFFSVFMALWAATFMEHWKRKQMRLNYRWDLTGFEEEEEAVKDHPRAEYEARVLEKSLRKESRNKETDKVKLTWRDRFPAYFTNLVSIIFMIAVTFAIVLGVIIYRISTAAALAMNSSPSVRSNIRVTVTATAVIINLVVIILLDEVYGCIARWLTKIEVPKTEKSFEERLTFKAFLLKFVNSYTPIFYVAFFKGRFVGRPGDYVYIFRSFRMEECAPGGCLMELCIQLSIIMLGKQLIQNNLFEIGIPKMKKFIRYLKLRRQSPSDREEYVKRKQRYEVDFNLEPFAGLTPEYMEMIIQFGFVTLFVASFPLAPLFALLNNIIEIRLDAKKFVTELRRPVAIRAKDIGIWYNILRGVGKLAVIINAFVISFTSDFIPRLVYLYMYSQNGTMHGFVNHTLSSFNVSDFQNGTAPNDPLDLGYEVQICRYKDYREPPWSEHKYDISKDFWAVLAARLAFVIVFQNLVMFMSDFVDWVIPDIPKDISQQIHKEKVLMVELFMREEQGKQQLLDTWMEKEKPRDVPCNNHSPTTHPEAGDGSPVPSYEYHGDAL
SR-BI DiI inh = mouse SR-BI HDL lipid transfer inhibition. ldlA[mSR-BI] CHO cells, DiI-HDL uptake fluorescence, 3 h. inhibition, % at 12.5 µM. hit rate 0.96% among 320,000. AID 488896;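 active means mean replicate inhibition of at least 70% and a set share of replicates each scoring 70 or more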;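 further: 0% = median of neutral control wells and 100% = median of positive control wells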
ANO1 block = blocks the mouse calcium-activated chloride channel TMEM16A; Q8BHY3; HEK293 TMEM16A/YFP iodide influx fluorescence, ionomycin; normalized B-score (activity score, 25-100; higher = stronger inhibition) at 10 µM; hit rate 1.2% among 310,000;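 active means ratio plate-corrected score three or more library SD toward inhibition, starting fluorescence score within five deviations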;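 further: score derived from kinetic fluorescence span divided by baseline fluorescence per well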
SR-BI uptake up = activators of SR-BI mediated HDL lipid uptake | CHO ldlA[mSR-BI] cells, DiI-HDL uptake fluorescence, 3 h; 100 = double the neutral-control signal | activation, % at 12.5 µM | hit rate 0.096% among 320,000 | AID 504775;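 active means mean replicate activation of at least 60% and every replicate at or above 60%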;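 further: 0% = median plate neutral-control signal and 100% = twice that signal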
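Material: SR-BI-overexpressing, LDLR-lacking CHO cells; schedule: compound exposure 3 h, 37 °C; reagent: DiI-labelled HDL at 10 µg/mL final; technique: bottom-read fluorescence, 550/595 nm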
* hit, by the source's call. A selection: hits, their analogues and other compounds. The true share with any hit is near 3%.

O=C(CCCC(=O)NN=Cc1ccccc1Cl)NN=Cc1ccccc1Cl was read as ANO1 activ inactive, SR-BI DiI inh 7.3 and SR-BI uptake up -7.3.
For CCOc1cccc2sc(N(CCCN(C)C)C(=O)c3ccc(S(=O)(=O)N(CC)Cc4ccccc4)cc3)nc12 the results were DNA FID counter 37.3*, Kir21 block 0.34, ANO1 activ inactive, SR-BI DiI inh 10.6, ANO1 block inactive and SR-BI uptake up -10.6.
c1ccc(COc2ccc(CNCc3cccnc3)cc2)cc1 was read as DNA FID counter 22.9, Kir21 block -1.78, ANO1 activ inactive, SR-BI DiI inh -10.3, ANO1 block inactive and SR-BI uptake up 10.3.
For Cc1nnc(OCc2nc3ccccc3n2C)c2ccccc12 the results were DNA FID counter -23.9, Kir21 block -4.71*, ANO1 activ inactive, SR-BI DiI inh 12.5, ANO1 block inactive and SR-BI uptake up -12.5.
For Nc1nc(NCCOCCO)nc(N2CCCCCC2)c1[N+](=O)[O-] the results were DNA FID counter -15.3, Kir21 block 0.61, ANO1 activ inactive, SR-BI DiI inh 6.0, ANO1 block inactive and SR-BI uptake up -6.0.
For CC1(C)Cc2nc3oc4c(NCCCN5CCOCC5)ncnc4c3cc2CO1 the results were DNA FID counter 2.8, Kir21 block -0.02, ANO1 activ inactive, SR-BI DiI inh -7.0, ANO1 block inactive and SR-BI uptake up 7.0.
`O=[N+]([O-])c1ccc(N/N=C/c2c[nH]c3ccccc23)c(S(=O)(=O)Nc2ccc(Cl)cc2)c1` gave DNA FID counter -0.7, Kir21 block -0.69, ANO1 activ inactive, SR-BI DiI inh 94.0*, ANO1 block inactive and SR-BI uptake up -94.0.
For Cc1ccc(C)c(OCC(O)CN2CCc3ccccc3C2)c1C (configuration not stated) the results were DNA FID counter 2.7, Kir21 block -5.68*, ANO1 activ inactive, SR-BI DiI inh 16.8, ANO1 block inactive and SR-BI uptake up -16.8.
`O=C1c2ccccc2-c2onc3ccc(N4CCCC4)c1c23` gave DNA FID counter 46.8*, Kir21 block -1.7, ANO1 activ -8.26*, SR-BI DiI inh 54.7 and SR-BI uptake up -54.7.
`COc1cccc(OCC(=O)Nc2cc(Cl)ccc2Oc2ccccc2)c1` gave DNA FID counter -5.5, Kir21 block -1.4, ANO1 activ inactive, SR-BI DiI inh 87.1*, ANO1 block inactive and SR-BI uptake up -87.1.
Screening COc1ccccc1CNS(=O)(=O)c1ccc2c(c1)CC(C)N2C(=O)C1CCC1 (configuration not stated) returned DNA FID counter -42.0, Kir21 block -0.71, ANO1 activ inactive, SR-BI DiI inh 35.3, ANO1 block 25* and SR-BI uptake up -35.3.
Screening CS(=O)(=O)N1CCN(Cc2cc(=O)n3ccsc3n2)CC1 returned DNA FID counter -1.1, Kir21 block -0.75, ANO1 activ inactive and ANO1 block inactive.
`Cc1cccc(OC(C)C(=O)Nc2ccc(N3CCCCC3)cc2)c1` (configuration not stated) gave Kir21 block 0.19, ANO1 activ inactive, SR-BI DiI inh 36.1, ANO1 block inactive and SR-BI uptake up -36.1.
CCN(c1ccccc1)S(=O)(=O)c1cc(C(=O)Nc2ccc(Br)cc2)ccc1F was read as DNA FID counter -1.1, Kir21 block -0.79, ANO1 activ inactive, SR-BI DiI inh 17.0, ANO1 block 25* and SR-BI uptake up -17.0.
O=C(CNC(=O)c1ccc(S(=O)(=O)N2CCCC2)cc1)N/N=C/c1ccccc1 was read as DNA FID counter -9.7, Kir21 block 1.19, ANO1 activ inactive, SR-BI DiI inh 44.7, ANO1 block inactive and SR-BI uptake up -44.7.
COc1cc(OC)cc(C(=O)NC(C(=O)Nc2ccc(N3CCOCC3)cc2)C(C)C)c1 (configuration not stated) was read as ANO1 activ inactive, SR-BI DiI inh -2.3 and SR-BI uptake up 2.3.
COCC1CCCCN1C(=O)c1ccc(OC2CCN(CCc3ccccc3)CC2)cc1 (configuration not stated) was read as DNA FID counter 13.2, Kir21 block -0.35, ANO1 activ inactive, SR-BI DiI inh 10.2, ANO1 block inactive and SR-BI uptake up -10.2.
Screening Cc1ccc(S(=O)(=O)Nc2ccc(C(=O)Nc3cc(C)on3)cc2)cc1 returned DNA FID counter -10.9, Kir21 block -0.81, ANO1 activ inactive, SR-BI DiI inh 4.0, ANO1 block inactive and SR-BI uptake up -4.0.
For CCC(CC)COC(=O)C1=C(C)NC(=O)NC1c1ccccc1Br (configuration not stated) the results were DNA FID counter -22.7, Kir21 block 1.35, ANO1 activ inactive, SR-BI DiI inh -6.3, ANO1 block inactive and SR-BI uptake up 6.3.
`Cc1c(C)n(-c2ccc(Cl)cc2)c2ncnc(N)c12` gave DNA FID counter -6.2, Kir21 block -0.08, ANO1 activ inactive, SR-BI DiI inh 3.1, ANO1 block inactive and SR-BI uptake up -3.1.
For COc1ccc(CNCCC(c2ccc(F)cc2)c2ccc(OC(C)C)cc2)cc1OC (configuration not stated) the results were DNA FID counter 37.8*, Kir21 block -8.98*, ANO1 activ inactive, SR-BI DiI inh 7.5, ANO1 block inactive and SR-BI uptake up 13.8.
`N=c1c2c(-c3ccccc3)c(-c3ccccc3)oc2ncn1CCCN1CCOCC1` gave DNA FID counter 19.4, Kir21 block -0.91, ANO1 activ inactive, SR-BI DiI inh -6.3, ANO1 block inactive and SR-BI uptake up 6.3.
For Clc1ccc(-c2ccnc(Oc3cc(Cl)ccc3Cl)n2)cc1 the results were DNA FID counter -2.7, Kir21 block -0.28, ANO1 activ inactive and ANO1 block 25*.
`O=C(N/N=C/c1cc(Br)ccc1OC(=O)c1ccc(Br)cc1)c1ccncc1` gave DNA FID counter -27.8, Kir21 block -0.39, ANO1 activ inactive, SR-BI DiI inh 95.9*, ANO1 block inactive and SR-BI uptake up -95.9.
For Cc1c(C#N)c(N)c(C(=O)c2ccccc2)n1Cc1ccccc1 the results were DNA FID counter -18.7, Kir21 block -5.18*, ANO1 activ inactive, SR-BI DiI inh 4.3, ANO1 block inactive and SR-BI uptake up -4.3.
Screening Cc1ccc(C)c(CSCc2nc3ccccc3[nH]2)c1 returned DNA FID counter -8.5, Kir21 block -8.43*, ANO1 activ inactive, SR-BI DiI inh -4.2, ANO1 block inactive and SR-BI uptake up 4.2.
For CCOc1ccccc1NC(=O)c1ccccc1-c1nc(-c2ccccc2)no1 the results were DNA FID counter -3.8, Kir21 block -0.81, ANO1 activ inactive, SR-BI DiI inh 27.6, ANO1 block inactive and SR-BI uptake up -27.6.
For Cc1sc(NC(=O)CN2CCN(c3ccccn3)CC2)c(C#N)c1C the results were DNA FID counter -17.6, Kir21 block -4.45*, ANO1 activ inactive, SR-BI DiI inh 7.3, ANO1 block inactive and SR-BI uptake up -7.3.
